# In the library only some 2.5% were active in any assay of this set; here they are far more common.
# Pemphigus Ab inh: blocks pemphigus antibody binding to human desmoglein-3. P32926. DSG3-coupled beads, scFv-anti-DSG3-GFP binding, flow cytometry; hits give low values. binding (percent of control), % at 10 µM. hit rate 0.48% among 310,000. AID 588358;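 active means binding more than 3 SD below its plate's average and above zero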;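 further: hits lower antibody fragment binding to DSG3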
# UHRF1 MBD2 ctr: human UHRF1 methylated DNA binding inhibitors; UHRF1 binding to methylated oligo, TR-FRET; inhibition, % at 4.4 µM; hit rate 0.75% among 370,000; in the data active means inhibition above about 21%;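 further: UHRF1 SRA domain binding a hemimethylated CpG hairpin DNA probe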
# DNMT1 inh: inhibitors of human DNMT1. inhibition (reported as % activation of signal), % at 10 µM. hit rate 0.83% among 360,000. DNMT1 molecular beacon, Hinp1I cleavage, fluorescence. P26358; in the data active means inhibition above about 50%
# HCV NS3 hel inh: HCV NS3 helicase inhibition; NS3 helicase DNA unwinding, Cy5 molecular beacon fluorescence; inhibition, % at 10.9 µM; hit rate 0.56% among 290,000; AID 1800;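 active means inhibition above the mean of all tested compounds plus 3 SD, set per campaign, cut at about 35% in these data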
#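 System: NS3 helicase fragment of HCV / Schedule: 1 h at 25 °C / Control set: DMSO alone as 0% and 110 µM thioflavine S as 100% / Reagent: Cy5/quencher beacon DNA duplex and ATP to start / Technique: Cy5 fluorescence / Replication: singlicate / Evaluation: % inhibition of end-to-start signal ratio versus controls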
# SUMO1-SIM PPI: modulators of human SUMO1-mediated protein-protein interactions | AID 602429 | P63165 | hit rate 0.33% among 360,000 | inhibition, % at 20 µM | SUMO1 binding to a labelled peptide, TR-FRET, 1 h
# Target sequence (P63165 whole entry, looked up): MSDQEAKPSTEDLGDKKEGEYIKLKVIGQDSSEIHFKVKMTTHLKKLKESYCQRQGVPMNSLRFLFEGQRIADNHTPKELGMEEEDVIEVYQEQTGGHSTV
# MBD2 DNA inh: MBD2-methylated oligo binding inhibition; Q9UBB5; TR-FRET, MBD2 binding to methylated oligonucleotide; inhibition, % at 4.4 µM; hit rate 0.31% among 370,000; AID 686964; in the data active means inhibition above about 13%
# Target sequence (Q9UBB5 whole entry, looked up): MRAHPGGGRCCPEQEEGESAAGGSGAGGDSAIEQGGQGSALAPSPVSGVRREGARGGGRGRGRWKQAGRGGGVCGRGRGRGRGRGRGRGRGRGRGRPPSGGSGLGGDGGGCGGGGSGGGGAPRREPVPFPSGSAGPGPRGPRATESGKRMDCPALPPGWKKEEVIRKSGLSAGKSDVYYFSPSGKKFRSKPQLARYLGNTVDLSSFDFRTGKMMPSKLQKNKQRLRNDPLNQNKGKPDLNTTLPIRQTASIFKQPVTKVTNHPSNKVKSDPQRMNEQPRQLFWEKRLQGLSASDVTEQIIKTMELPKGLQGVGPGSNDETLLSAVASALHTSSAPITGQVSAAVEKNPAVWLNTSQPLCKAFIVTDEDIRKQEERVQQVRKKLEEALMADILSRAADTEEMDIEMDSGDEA
# NS3 helicase cf: HCV NS3 helicase inhibition, confirmation assay; shares compounds with HCV NS3 hel inh; NS3 helicase DNA unwinding, Cy5 molecular beacon fluorescence; inhibition, % at 10.9 µM; hit rate 31% among 1,600;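 active means inhibition above the mean of all tested compounds plus 3 SD, cutoff set per campaign, cut at about 36% in these data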
# DNA FID counter: displaces DNA intercalator in HCV helicase counter-screen; shares compounds with HCV NS3 hel inh; DNA fluorescent intercalator displacement, fluorescence; inhibition, % at 7.9 µM; hit rate 4% among 1,600; AID 1945;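 further: higher means more displacement of ethidium bromide from the DNA hairpin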
# DNA FID DR: DNA intercalator displacement in dose response; shares compounds with HCV NS3 hel inh; fluorescent intercalator displacement from DNA, fluorescence; IC50, µM; 120 tested, under 10 active; AID 2172; call rule not given here
# Numbers stand for hits; – = inactive; · = no result given. Unless noted, no stated cut-off is given here; in the data, active means inhibition above about 37%; inactive means the rest.
SMILES,Pemphigus Ab inh,UHRF1 MBD2 ctr,DNMT1 inh,HCV NS3 hel inh,SUMO1-SIM PPI,MBD2 DNA inh,NS3 helicase cf,DNA FID counter,others
Nc1[nH]nc2nc3ccccc3cc12,·,–,–,–,–,–,·,·,
Cc1cc(C)cc(NC(=O)c2ccc(NC3=NC4CS(=O)(=O)CC4S3)cc2)c1 (stereo not drawn),–,–,–,–,–,–,·,·,
O=C(O)CCc1ccc(-c2cccs2)n1Cc1ccco1,–,–,–,41.0,–,–,–,–,
O=C(c1ccc([N+](=O)[O-])cc1)N1CCC(Cc2ccccc2)CC1,–,–,–,–,–,–,·,·,
O=C(O)CCNc1cc(N2CCN(C(=O)c3ccco3)CC2)c2noc3c2c1C(=O)c1ccccc1-3,–,–,106,57,50,–,76,–,
Cc1c(CC(=O)O)c(=O)oc2cc(OCc3ccc(F)cc3Cl)ccc12,–,–,–,48,–,–,51,–,
O=C(c1cnc(Cl)c(Cl)c1)N1CCC(Cc2ccccc2)CC1,–,–,–,37,–,–,–,–,
COc1ccccc1NS(=O)(=O)c1cccc(C(=O)N2CCCCCCC2)c1,–,–,–,·,–,–,·,·,
O=C(/C=C/c1ccc([N+](=O)[O-])cc1)c1ccccc(=O)c1O,–,–,–,·,–,–,·,·,
CN1CCN(CC(=O)N(C)c2nc(-c3ccccc3)cs2)CC1,·,–,–,49,–,–,–,–,
COCCNC(=O)c1cccc(NS(=O)(=O)c2cccc3cccnc23)c1,–,–,–,–,–,–,·,·,
COc1cccc(Cn2cc(C)cc(NC(=O)NCc3ccccc3)c2=O)c1,–,–,–,40,–,–,–,–,
O=C(NNc1ccc([N+](=O)[O-])cc1)c1ccccc1Cl,–,–,–,–,–,–,·,·,
CCCOc1ccc(-c2nc(SCc3ccccc3)[nH]c(=O)c2C#N)cc1OC,–,–,–,36,–,–,91,–,DNA FID DR=–
COc1cccc(/C=C2/C(=O)NN(c3ccc(Br)cc3)C2=O)c1O,–,–,–,38,–,–,58,–,
O=C(Nc1nc2c(Cl)cccc2s1)C1CC1,–,–,–,–,–,–,·,·,
Cc1cc(/C=C2\SC(=S)N(C)C2=O)c(C)n1-c1cccc(O)c1,–,–,–,83.1,–,–,–,–,
CCOC(=O)c1sc(NC(=O)CCc2ccc(OC)cc2)nc1C,·,–,–,–,–,–,·,·,
Cc1cc(C)cc(C(=O)NCC(=O)NCc2ccc(S(N)(=O)=O)cc2)c1,–,–,–,–,–,–,·,·,
O=C(O)CCN1C(=O)/C(=C/c2cn(-c3ccccc3)nc2-c2cccs2)SC1=S,–,–,–,–,–,–,·,·,
Oc1c(Br)cc(Br)c2cccnc12,–,–,–,·,–,–,·,·,
Cc1cc(NC(=O)NCc2ccccc2)c(=O)n(Cc2ccccc2F)c1,–,–,–,–,–,–,·,·,
O=S1(=O)C[C@@H](N2CCN(CC3CC3)CC2)[C@H](COCc2ccccc2)N1,·,–,–,·,–,–,·,·,
O=C(O)c1cccc(S(=O)(=O)N2CCCC(c3nc4c(nnn4Cc4ccc(F)cc4)c(=O)[nH]3)C2)c1 (stereo not drawn),–,–,–,40,–,–,–,–,
COC(=O)C1=NN(C(=O)c2ccc(Cl)cc2)C(O)(c2ccccc2)C1 (stereo not drawn),–,–,–,43.8,–,–,–,–,
SMILES,Pemphigus Ab inh,UHRF1 MBD2 ctr,DNMT1 inh,HCV NS3 hel inh,SUMO1-SIM PPI,MBD2 DNA inh,NS3 helicase cf,DNA FID counter,others
O=c1c2ccccc2c(-c2cccc(C(F)(F)F)c2)nn1-c1ccccc1,·,–,–,–,–,–,·,·,
Cc1ccc(C)c(/C=C/C(=O)c2ccccc(=O)c2O)c1,–,–,–,38.5,–,–,77.1,–,DNA FID DR=–
N#Cc1c(-c2ccccc2)cc(-c2cccs2)nc1SCC(=O)O,–,–,–,39.1,–,–,67.7,–,
Nc1nc(-c2ccccc2)[nH]c(=O)c1N,–,–,–,–,–,–,·,·,
COc1cc(/C=C2/C(=O)NN(c3ccc(F)cc3)C2=O)cc(Cl)c1O,–,–,–,36,–,–,–,–,
O=C(Cn1c2ccc(F)cc2c2nc3n(c(=O)c21)CCS3)NCC1CCCO1 (stereo not drawn),–,–,–,–,–,–,·,·,
COc1c(N2CCN(C(=S)NCc3ccccc3)C(C)C2)c(F)cc2c(=O)c(C(=O)O)cn(C3CC3)c12 (stereo not drawn),–,–,–,40,–,–,42,–,DNA FID DR=–
O=C(CC1C(=O)NCCN1Cc1ccccc1)NC1CCCCCC1 (stereo not drawn),–,–,–,–,–,–,·,·,
O=C(O)CN1C(=O)/C(=C\C(Br)=C\c2ccccc2)SC1=S,–,–,–,38.0,–,–,71.9,–,
NNC(=O)c1oc2nc(-c3cccs3)cc(-c3ccco3)c2c1N,–,–,–,–,–,–,·,·,
Cc1c(NC(=O)c2nn3c(C(F)(F)F)cc(-c4ccccc4)nc3c2Cl)c(=O)n(-c2ccccc2)n1C,–,–,–,37,–,–,–,–,
Cc1cccc(C)c1NC(=O)C1CCN(c2ncccn2)CC1,·,–,·,·,·,–,·,·,
CCOP(=O)(OCC)c1nc(-c2cccc3ccccc23)oc1NCc1ccccc1,–,–,–,–,–,–,·,·,
O=C(Nc1ccccc1Cl)c1ccc(COc2ccc3c(c2)CCC3)cc1,–,–,–,–,–,–,·,·,
C[C@@H](NC(=O)c1ncn2c1C(=O)NC[C@@H]2C)c1ccccc1,·,–,–,·,–,–,·,·,
Cc1ccc(-c2cc(-c3ccco3)c3c(N)c(C(=O)NN)oc3n2)cc1,–,–,–,41.6,–,–,–,–,
NNc1nc2sc3c(c2c(=O)n1Cc1ccccc1)CCC3,–,–,–,44,–,–,–,–,
Oc1ccc(N=Nc2c(O)ccc3ccccc23)cc1,–,–,–,–,–,–,·,·,
C=CCOc1ccc(CNn2cn[nH]c2=S)cc1OCC,–,–,–,–,–,–,·,·,
O=[N+]([O-])c1ccc2[nH]c(O)c(N=NC(=S)NCC3CCCO3)c2c1 (stereo not drawn),–,–,–,–,–,–,·,·,
Cc1ccc(-c2csc(NC(=O)c3ccccc3Cl)c2C(=O)O)cc1,–,–,–,38.6,–,–,77.0,–,
Cc1cccc(NC(=O)Nc2cccc(C)n2)n1,–,–,–,39,–,–,–,–,

# High-throughput results as filed in PubChem BioAssay.
